Screening results deposited in PubChem BioAssay by several laboratories.
A selection: hits, their analogues and other compounds. The true share with any hit is near 1.7%.
CSN inh – CSN deneddylation inhibition. 0.38% of 360,000 active. inhibition, % at 12.5 µM. Q92905. Purified CSN, SCF-Nedd8-OG deneddylation, fluorescence polarization;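 active = pattern-corrected inhibition above about 35%, with an unprinted fluorescence ratio check between 0.5 and 1.5, limit read from the data, passing the limit was not always enough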
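Material: purified human Csn5 enzyme expressed in HEK293T cells / Medium: Tris buffer pH 7.5, NaCl, DTT, Tween-20, trehalose, ovalbumin / Compound dosing: 12.5 µM single point / Schedule: 90 min incubation of compound, enzyme and substrate at room temperature / Signal: fluorescence polarization of the substrate / Control set: no-enzyme wells high, enzyme-with-substrate wells low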
IDE act – activators of human insulin-degrading enzyme in cells | P14735 | 0.073% of 340,000 active | HEK cells, FAbeta-B cleavage, fluorescence polarization; 0% vehicle, 100% cell-free pure enzyme wells | activation, % at 5.96 µM;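 active = activation above the mean of all tested compounds plus 3 SD, set per screening campaign, cut at about 17% in these data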
TPT1 inhibitor – C. albicans TPT1 enzyme inhibition; recombinant caTPT1, FP RNA substrate dephosphorylation; inhibition, % at 5 µM; 0.81% of 300,000 active; AID 1962;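 active = inhibition above the mean of all tested compounds plus 3 SD, set per screening campaign, cut at about 24% in these data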
Rpn11 inh – blocks the human proteasome subunit Rpn11; O00487; human 26S proteasome, Ub4-pepOG fluorescence polarization; 20S core pre-blocked with epoxomicin; calls only at 20 µM; 0.59% of 360,000 active;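 active = inhibition at 20 µM, scaled to each plate's controls, above about 33%, limit read from the data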
HNF4A DNA FP – change in binding of human HNF4 alpha to DNA; P41235; HNF4a-FITC DNA binding, fluorescence polarization, 1 h; activity change, % at 10 µM; 0.3% of 360,000 active; AID 1224865; in the data active = activity change above about 30%, passing the limit was not always enough
Target sequence (P41235 whole entry, looked up): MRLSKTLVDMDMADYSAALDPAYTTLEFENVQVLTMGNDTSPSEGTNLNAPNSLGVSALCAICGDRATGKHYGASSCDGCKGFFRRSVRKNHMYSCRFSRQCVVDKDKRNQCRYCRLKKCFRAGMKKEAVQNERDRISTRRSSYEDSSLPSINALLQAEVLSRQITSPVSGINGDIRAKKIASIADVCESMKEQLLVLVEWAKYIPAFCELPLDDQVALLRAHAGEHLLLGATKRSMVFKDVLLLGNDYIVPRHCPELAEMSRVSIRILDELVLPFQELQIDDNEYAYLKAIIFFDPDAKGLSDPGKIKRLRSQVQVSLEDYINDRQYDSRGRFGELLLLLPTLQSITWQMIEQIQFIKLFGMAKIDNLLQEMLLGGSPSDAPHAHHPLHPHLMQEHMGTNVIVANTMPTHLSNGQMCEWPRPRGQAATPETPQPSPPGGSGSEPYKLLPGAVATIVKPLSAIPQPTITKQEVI
IDE inh – cellular human IDE inhibition; HEK cells, FAbetaB cleavage, fluorescence polarization; inhibition, % at 5.59 µM; 0.41% of 320,000 active;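 active = percent inhibition above the average of all tested compounds plus 3 SD, set per screening campaign, cut at about 16% in these data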;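 also: IDE supplied by intact live HEK cells; FP after avidin binding of uncleaved biotin substrate so inhibition keeps polarization high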
TPT1 inh confirm – confirmation of Candida albicans TPT1 inhibitors. shares compounds with TPT1 inhibitor. inhibition, % at 5 µM. AID 2149. 74% of 2,400 active. recombinant caTPT1, fluorescence polarization, RNase T1 coupled;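 active = inhibition above the primary screen limit, the mean inhibition of all tested compounds plus 3 SD, cut at about 25% in these data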
RNase T1 inh – RNase T1 inhibition in TPT1 counter-screen | shares compounds with TPT1 inhibitor | inhibition, % at 5 µM | RNase T1 cleavage, fluorescence polarization, 1536-well | 83% of 2,400 active;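 active = inhibition above the solvent-only control well mean plus 3 SD, limit set per screening run, cut at about 23% in these data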;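 also: inhibitors block cleavage so intact labeled substrate keeps polarization high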
Target sequence (P00651 whole entry, looked up): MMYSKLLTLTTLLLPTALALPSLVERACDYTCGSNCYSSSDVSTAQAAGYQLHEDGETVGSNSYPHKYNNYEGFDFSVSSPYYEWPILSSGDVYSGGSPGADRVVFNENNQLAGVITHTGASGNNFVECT
IDE inh confirm – cellular human IDE inhibition, confirmation. 51% of 1,200 active. shares compounds with IDE inh. inhibition, % at 5.59 µM. AID 435028. HEK cells, FAbetaB cleavage, fluorescence polarization;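 active = mean inhibition across triplicate wells above the cutoff set by the earlier primary insulin-degrading enzyme screen, cut at about 16% in these data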
HEK cytotox – counter-screen for IDE inhibitors: cytotoxicity in HEK cells. shares compounds with IDE inh. 28% of 1,200 active. HEK293 cytotoxicity, ATP luminescence. inhibition, % at 5.59 µM; in the data active = inhibition above about 22%
Rpn11 confirm – confirmation of human proteasome Rpn11 inhibitors | shares compounds with Rpn11 inh | purified human 26S proteasome, Ub4-pepOG fluorescence polarization; proteasome pretreated with epoxomicin | inhibition, % at 20 µM | 29% of 1,900 active | AID 602318
MMP-2 counter-1 – counter-screen for RPN11 inhibitors: inhibition of human MMP-2; inhibition, % at 20 µM; shares compounds with Rpn11 inh; recombinant MMP-2, FRET peptide cleavage fluorescence; AID 602330; 4% of 1,900 active;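 also: human MMP-2 activated beforehand with APMA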
Thrombin inh – thrombin (bovine) inhibition counter-screen; shares compounds with Rpn11 inh; bovine thrombin cleavage of Ub4-pepOG, fluorescence polarization; inhibition, % at 20 µM; 13% of 1,900 active; AID 602333;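 active = mean inhibition at least 40% at 20 µM, or signal 3 deviations below plate average, so some actives read negative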
CSN deneddyl val – Csn5 (human) deneddylation inhibition, single-concentration validation | AID 720654 | Csn5 deneddylation of SCF-Nedd8OG, fluorescence polarization, 90 min | shares compounds with CSN inh | inhibition, % at 16.6 µM | 62% of 540 active; in the data active = inhibition above about 50%
MMP-2 counter-2 – MMP-2 (human) inhibition, counter-screen for CSN hits; recombinant MMP-2, FRET substrate fluorescence, 60 min; 33% of 540 active; AID 720655; inhibition, % at 16.6 µM; shares compounds with CSN inh;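 active = corrected plate-normalized z-score of 5 or more, or -5 or less, or inhibition of 15% or more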
Thrombin cntr – thrombin (bovine) inhibition, counter-screen for CSN hits; inhibition, % at 16.6 µM; shares compounds with CSN inh; 49% of 540 active; AID 720656; bovine thrombin cleavage of Ub4-pepOG, fluorescence polarization;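 active = inhibition at or above a set limit, with a fluorescence interference ratio between 0.5 and a set maximum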
Numbers stand for hits; – = inactive; · = no result shown; + = active, no number. Rule as the data show it, unless noted: active = inhibition above about 40%; inactive = the rest.

SMILES	CSN inh	IDE act	TPT1 inhibitor	Rpn11 inh	HNF4A DNA FP	IDE inh	TPT1 inh confirm	RNase T1 inh	CSN deneddyl val	MMP-2 counter-2	Thrombin cntr	others
CCCc1nnc(NC(=O)CCC(=O)NCc2ccc(Cl)cc2Cl)s1	–	–	–	–	–	–	·	·	·	·	·
O=C(CN1C(=O)/C(=C/c2ccco2)SC1=S)Nc1ccc(C(=O)O)c(O)c1	61	–	28	+	–	–	–	–	54	18	30	Rpn11 confirm=43;MMP-2 counter-1=–;Thrombin inh=–
CCCCN(C)CC(O)Cn1cc(/C=C/C(=O)c2cccs2)c2ccccc21 (configuration not stated)	41	–	59	·	–	–	61	68	67	–	32
CCN(CC)c1ccc(/C=C2\CCC(/C=N/NC(=O)c3ccc(=O)n(C)c3)=C2N2CCOCC2)cc1	69	–	117	·	–	25	113	112	–	-32	37	IDE inh confirm=57;HEK cytotox=–
COc1cc(/C=C2\Oc3cc(O)ccc3C2=O)ccc1O	40	–	47	·	–	62	51	59	98	–	29	IDE inh confirm=143;HEK cytotox=–
CC(=O)NC(CC(=O)OC(C)C(=O)Nc1ccc(Cl)cn1)c1ccccc1 (configuration not stated)	–	–	–	–	–	–	·	·	·	·	·
CC1CCCN(S(=O)(=O)c2ccc(Cl)s2)C1 (configuration not stated)	–	–	–	–	–	–	·	·	·	·	·
CCCN1CCN(C(=S)Nc2sc(CC)cc2C(=O)OC)CC1	–	–	–	–	–	–	·	·	·	·	·
CN(C)c1ccc(/C=C/c2ccc3ccccc3n2)cc1	50	–	60	·	–	–	61	70	88	–	17
CCOc1cc(/C=C2/SC(=S)N(Cc3ccccc3)C2=O)ccc1O	42	–	26	·	38	83	38	48	59	–	85
Cc1ccccc1N=Nc1ccc(O)c2ncccc12	–	–	–	–	–	–	·	·	·	·	·
CC1=C(C(=O)O)N2C(=O)C(NC(=O)c3nn(C)c(C)c3Cl)C2SC1 (configuration not stated)	–	–	–	–	–	–	·	·	·	·	·
CN(C)S(=O)(=O)c1ccc2c(c1)/C(=C/c1cc3c([nH]1)CCCC3)C(=O)N2	54	–	153	·	–	45	155	145	75	–	–	IDE inh confirm=105;HEK cytotox=–
Cc1cccc(NC(=S)N2CCN(S(C)(=O)=O)CC2)c1	–	–	–	–	–	–	·	·	·	·	·
CCOc1cccc(CNc2ccc(O)cc2)c1OCc1ccc(Cl)cc1	–	–	–	–	–	–	·	·	·	·	·
NS(=O)(=O)c1ccc(-c2ccc(/C=C3\SC(=S)N(C4CCS(=O)(=O)C4)C3=O)o2)cc1 (configuration not stated)	70	–	109	·	–	20	154	142	87	-46	–
N#Cc1c(NC(=O)/C=C/C(=O)O)sc2c1CCN(Cc1ccccc1)C2	42	–	122	·	–	–	61	72	–	–	46
N#C/C(=C/c1ccc(N2CCOCC2)o1)C(=O)NC1CCCCC1	103	–	156	·	–	–	173	166	120	–	88
CC(C)(C)OC(=O)C[C@H]1C/C=C\C[C@@H](CC(=O)N[C@@H](CO)Cc2ccccc2)C(=O)NC[C@H](c2ccccc2)OC1=O	–	–	·	–	–	–	·	·	·	·	·
N#C/C(=C/c1ccc(N2CCOCC2)o1)c1ccc(Br)cc1	80	–	+	·	–	–	171	159	+	-37	–
COc1cc(/C=C2\SC(=S)N(NC(=O)c3ccccc3O)C2=O)ccc1O	50	–	31	·	41	120	34	47	58	–	63	IDE inh confirm=113;HEK cytotox=–
O=C(CCCN1C(=O)/C(=C\c2ccco2)SC1=S)Nc1ccc(O)cc1C(=O)O	48	–	27	+	–	–	–	–	66	24	23	Rpn11 confirm=–;MMP-2 counter-1=–;Thrombin inh=–
O=C(O)c1cccc(-c2ccc(/C=c3/sc4nc5ccccc5n4c3=O)o2)c1	129	–	97	·	38	–	118	121	–	19	78
O=C1OC(/C=C/c2ccccc2)=NC/1=C\c1cccnc1	–	–	–	–	–	–	·	·	·	·	·
O=C(CN1CCCN(S(=O)(=O)c2ccc(F)cc2)CC1)Nc1cccc(F)c1	–	–	–	–	–	–	·	·	·	·	·
SMILES	CSN inh	IDE act	TPT1 inhibitor	Rpn11 inh	HNF4A DNA FP	IDE inh	TPT1 inh confirm	RNase T1 inh	CSN deneddyl val	MMP-2 counter-2	Thrombin cntr	others
CN(C)c1ccc(/C=C2\SC(N3CCCCC3)=NC2=O)cc1	84	–	106	·	–	16	116	116	63	–	78	IDE inh confirm=27;HEK cytotox=–
c1ccc2c(c1)ncn2CCC1CCCCC1	–	–	–	–	–	–	·	·	·	·	·
O=C(Nc1ccccn1)c1ccc(Br)s1	–	–	–	–	–	–	·	·	·	·	·
O=C(OCc1nc2ccccc2[n+]([O-])c1C(=O)c1ccccc1)c1cccs1	–	–	–	–	–	–	·	·	·	·	·
CN(C)c1ccc(/C=C/C=C2/SC(=S)N(c3ccccc3)C2=O)cc1	38	–	104	+	57	–	71	81	67	–	35	Rpn11 confirm=49;MMP-2 counter-1=–;Thrombin inh=–
N#CC1=C(N)SC(N)=C(C#N)C1c1ccnc2ccccc12	45	–	103	·	39	–	74	85	135	–	30
COc1ccc(C(=O)O)cc1Nc1cc(C)nc2ncnn12	–	–	–	–	–	–	·	·	·	·	·
Cc1c(F)cccc1NS(=O)(=O)c1ccc2c(c1)c(C)cc(=O)n2C	–	–	–	–	–	–	·	·	·	·	·
